ChEMBL document CHEMBL1148730, “Design of noncompetitive interleukin-8 inhibitors acting on CXCR1 and CXCR2” (J Med Chem, 2007)
Active and inactive are the calls of the source. The calls are words filed in the database; no cut-off is given here.

Experiments:
[1] = Inhibition of CXCL8-induced cell migration in human PMN cells at 0.01 uM by chemotaxis assay; type: functional
Procedure, shortened: (§1)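 Human PMNs from normal-donor buffy coats (dextran sedimentation, hypotonic lysis; 95% purity, >95% viability). Cells at 1.5-3 × 10⁶/mL preincubated 15 min at 37 °C with vehicle or compound, then seeded in triplicate in the upper well of a 48-well micro-chemotaxis chamber. Lower well held CXCL8 1 nM or CXCL1 10 nM. Chamber ran 45 min at 37 °C in 5% CO₂; filters were fixed and stained, and five 100× fields per well were counted.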

[2] = Inhibition of CXCL1-induced cell migration in human PMN cells at 0.01 uM by chemotaxis assay; type: functional; procedure, shortened: as §1
[3] = Inhibition of CXCL8-induced cell migration in human PMN cells at 1 nM chemotaxis assay; type: functional; procedure, shortened: as §1
[4] = Inhibition of CXCL8-induced cell migration in human PMN cells 0.1 uM chemotaxis assay; type: functional; procedure, shortened: as §1
L1.2 [5] = assay: Inhibition of CXCL8-induced cell migration in L1.2 cells expressing CXCR1 by chemotaxis assay; type: functional, cell-based; conditions: Mus musculus
Procedure, shortened: (§2)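 Mouse L1.2 lymphoma cells were transiently electroporated with wild-type or Ile43Val human CXCR1, with expression checked by flow cytometry at 48 h. Cells were kept overnight in 5 mM sodium butyrate, resuspended at 10⁷/mL, and pretreated 30 min at 37 °C with compound (1-1000 nM). Migration to 10 nM CXCL8, with compound in both chambers, ran 4 h at 37 °C through 5 µm Transwells. Cells were counted in a Bürker chamber and expressed as % of migration without compound, from ≥3 independent experiments.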

L1.2 [6] = assay: Inhibition of CXCL8-induced cell migration in L1.2 cells expressing Ile43Val CXCR1 mutant by chemotaxis assay; type: functional, cell-based; conditions: Mus musculus; procedure, shortened: as §2
L1.2 [7] = assay: Inhibition of CXCL8-induced cell migration in L1.2 cells expressing wild type CXCR1 at up to 1000 nM by chemotaxis assay; type: functional, cell-based; conditions: Mus musculus; procedure, shortened: as §2
L1.2 [8] = assay: Inhibition of CXCL8-induced cell migration in L1.2 cells expressing wild type CXCR1 at 0.1 uM by chemotaxis assay; type: functional; conditions: Mus musculus; procedure, shortened: as §2
Macrophage = assay: Inhibition of the LPS-induced PGE2 production in human macrophages at 10 uM; type: functional
[9] = Inhibition of CXCL1-induced cell migration human PMN cells at 0.1 uM chemotaxis assay; type: functional; procedure, shortened: as §1

Row | SMILES | inhibition at 0.01 µM [1] [%] | inhibition at 0.01 µM [2] [%] | also measured
1 | C[C@@H](C(=O)NS(=O)(=O)C(F)(F)F)c1ccc(OS(=O)(=O)C(F)(F)F)cc1 | -4 | – | –
2 | C/C=C/c1ccc(C(C)C(=O)O)cc1 (centres undefined) | 11 | – | –
3 | CC(=O)c1cccc([C@@H](C)C(=O)O)c1 | 5 | – | –
4 | CC(C(=O)O)c1cccc(C(=O)c2cccs2)c1 (centres undefined) | 51 | 50 | –
5 | C[C@@H](C(=O)Nc1nccs1)c1ccc(OS(=O)(=O)C(F)(F)F)cc1 | 57 | 56 | –
6 | C[C@@H](C(=O)Nc1nc(C(F)(F)F)cs1)c1ccc(OS(=O)(=O)C(F)(F)F)cc1 | 64 | 60 | –
7 | CCC(=O)c1cccc(C(C)C(=O)O)c1 (centres undefined) | 1 | – | –
8 | CC(C)NC(=O)[C@H](C)c1ccc(OS(=O)(=O)C(F)(F)F)cc1 | – | 72 | Inhibition [3]: 50%
9 | C[C@@H](C(=O)NS(=O)(=O)c1ccccc1)c1ccc(OS(=O)(=O)C(F)(F)F)cc1 | 43 | 8 | –
10 | CC(C(=O)O)c1ccc(Cc2ccccc2)cc1 (centres undefined) | 1 | 35 | –
11 | CC(C(=O)O)c1ccc(NS(=O)(=O)C(F)(F)F)cc1 (centres undefined) | 10 | – | –
12 | CC(C(=O)O)c1ccc(CC2CCCCC2)cc1 (centres undefined) | 2 | 39 | –
13 | C[C@@H](C(=O)NCC1CC1)c1ccc(OS(=O)(=O)C(F)(F)F)cc1 | 12 | – | –
14 | C[C@@H](C(=O)NO)c1ccc(OS(=O)(=O)C(F)(F)F)cc1 | 48 | 50 | –
15 | C[C@@H](C(N)=O)c1ccc(OS(=O)(=O)C(F)(F)F)cc1 | 60 | 58 | –
16 | CC(C(=O)O)c1ccc(OS(C)(=O)=O)cc1 (centres undefined) | 5 | – | –
17 | CC(C(=O)O)c1ccc(OS(=O)(=O)C(C)C)cc1 (centres undefined) | 49 | 46 | –
18 | CC(C(=O)O)c1ccc(NS(C)(=O)=O)cc1 (centres undefined) | -8 | – | –
19 | C[C@@H](C(=O)NS(=O)(=O)c1cccnc1)c1ccc(OS(=O)(=O)C(F)(F)F)cc1 | 11 | – | –
20 | CONC(=O)[C@H](C)c1ccc(OS(=O)(=O)C(F)(F)F)cc1 | 60 | 40 | –
21 | C[C@@H](C(=O)NC1CCCC1)c1ccc(OS(=O)(=O)C(F)(F)F)cc1 | 0 | – | –
22 | C[C@@H](C(=O)Nc1ccccn1)c1ccc(OS(=O)(=O)C(F)(F)F)cc1 | 48 | 50 | –
23 | C/C=C/c1cccc(C(C)C(=O)O)c1 (centres undefined) | -1 | – | –
24 | C[C@@H](C(=O)Nc1ncco1)c1ccc(OS(=O)(=O)C(F)(F)F)cc1 | 50 | 48 | –
25 | CC(C(=O)O)c1cccc(C(O)c2ccccc2)c1 (centres undefined) [2-{3-[HYDROXY(PHENYL)METHYL]PHENYL}PROPANOIC ACID] | 31 | 40 | –
26 | CC(C(=O)O)c1ccc(NS(=O)(=O)c2ccccc2Cl)cc1 (centres undefined) | -2 | 66 | –
27 | CC(C)c1cccc(C(C)C(=O)O)c1 (centres undefined) | 62 | 55 | –

Row | SMILES | inhibition at 0.01 µM [1] [%] | inhibition at 0.01 µM [2] [%] | also measured
28 | CC(C)C(=O)c1cccc(C(C)C(=O)O)c1 (centres undefined) | 20 | – | –
29 | CC(C(=O)O)c1ccc(CC2CCC2)cc1 (centres undefined) | 55 | 59 | –
30 | CC(C(=O)O)c1ccc(N2CCCC2=O)cc1 (centres undefined) | 10 | – | –
31 | C[C@@H](C(=O)Nc1cccnc1)c1ccc(OS(=O)(=O)C(F)(F)F)cc1 | 5 | – | –
32 | C[C@@H](C(=O)NC1CC1)c1ccc(OS(=O)(=O)C(F)(F)F)cc1 | -11 | – | –
33 | CC(C(=O)O)c1ccc(C2CCCCC2)cc1 (centres undefined) [HEXAPROFEN] | 10 | – | –
34 | CC(C(=O)O)c1ccc(NS(=O)(=O)C(C)C)cc1 (centres undefined) | 44 | – | –
35 | CC(C(=O)O)c1cccc(C(C)c2ccccc2)c1 (centres undefined) | 55 | 45 | –
36 | CC(C(=O)O)c1ccc(-c2cccs2)cc1 (centres undefined) | 11 | – | –
37 | CC(C(=O)O)c1cccc(C(=O)C2CCCCC2)c1 (centres undefined) | 5 | 4 | –
38 | C=C(c1ccccc1)c1cccc(C(C)C(=O)O)c1 (centres undefined) | 47 | 2 | –
39 | CC(C)ONC(=O)[C@H](C)c1ccc(OS(=O)(=O)C(F)(F)F)cc1 | 50 | 40 | –
40 | CC(C(=O)O)c1ccc(-c2ccccc2)cc1 (centres undefined) | 0 | – | –
41 | CC(C)S(=O)(=O)NC(=O)[C@H](C)c1ccc(OS(=O)(=O)C(F)(F)F)cc1 | 60 | 15 | –
42 | CC(C(=O)O)c1ccc(OC(=O)c2ccccc2)cc1 (centres undefined) | 32 | – | –
43 | C[C@@H](C(=O)NS(C)(=O)=O)c1ccc(OS(=O)(=O)C(F)(F)F)cc1 [LADARIXIN] | 60 | 61 | –
44 | Cc1ccc(S(=O)(=O)Oc2ccc(C(C)C(=O)O)cc2)cc1 (centres undefined) | 49 | 65 | –
45 | CCC(=O)Oc1ccc(C(C)C(=O)O)cc1 (centres undefined) | -6 | – | –
46 | CC(C(=O)O)c1ccc(OS(=O)(=O)C(F)(F)F)cc1 (centres undefined) | 57 | 57 | –
47 | CC(C(=O)O)c1cccc(C(C)(O)c2ccccc2)c1 (centres undefined) | 0 | – | –
48 | C[C@@H](C(=O)N(C)O)c1ccc(OS(=O)(=O)C(F)(F)F)cc1 | 48 | 47 | –
49 | C[C@@H](C(=O)Nc1ccncc1)c1ccc(OS(=O)(=O)C(F)(F)F)cc1 | 11 | – | –
50 | CCC(CC)c1cccc(C(C)C(=O)O)c1 (centres undefined) | 58 | 67 | –
51 | CC(C(=O)O)c1ccc(NC(=O)c2ccccc2)cc1 (centres undefined) | 8 | – | –
52 | C[C@@H](C(=O)NS(=O)(=O)c1ccccc1Cl)c1ccc(OS(=O)(=O)C(F)(F)F)cc1 | 18 | – | –
53 | CC(C)Cc1cccc(C(C)C(=O)O)c1 (centres undefined) | -10 | – | –
54 | CC(C(=O)O)c1ccc(C(C)(C)C)cc1 (centres undefined) | 6 | – | –

Row | SMILES | inhibition at 0.01 µM [1] [%] | inhibition at 0.01 µM [2] [%] | also measured
55 | CC(C(=O)O)c1ccc(NS(=O)(=O)c2ccccc2)cc1 (centres undefined) | 45 | 14 | –
56 | CCC(C)c1cccc(C(C)C(=O)O)c1 (centres undefined) | – | – | Inhibition [4]: 50%
57 | CNC(=O)[C@H](C)c1ccc(OS(=O)(=O)C(F)(F)F)cc1 | 22 | – | –
58 | CC(C)Cc1ccc([C@@H](C)C(=O)NS(C)(=O)=O)cc1 [REPARIXIN] | – | – | IC50 (L1.2 [5]): 0.0056 µM; IC50 (L1.2 [6]): 0.08 µM; Activity (L1.2 [7]): Active; inhibition at 0.1 µM (L1.2 [8]): 80%
59 | CC(C(=O)O)c1cccc(C(=O)c2ccco2)c1 (centres undefined) | -3 | – | –
60 | CC(O)c1cccc(C(C)C(=O)O)c1 (centres undefined) | 43 | 40 | –
61 | CC(C(=O)O)c1ccc(OS(=O)(=O)c2ccccc2)cc1 (centres undefined) | 55 | 54 | –
62 | C[C@@H](C(=O)O)c1cccc(C(=O)c2ccccc2)c1 [R-KETOPROFEN] | 64 | 61 | –
63 | C[C@@H](C(=O)O)c1ccc(OS(=O)(=O)C(F)(F)F)cc1 | 68 | 65 | inhibition at 10 µM (Macrophage): 17%
64 | CC(C(=O)O)c1cccc(C(=O)C2CCCC2)c1 (centres undefined) | -5 | 2 | –
65 | CCCCc1cccc(C(C)C(=O)O)c1 (centres undefined) | 3 | – | –
66 | CC(C(=O)O)c1ccc(N2Cc3ccccc3C2=O)cc1 (centres undefined) [INDOPROFEN] | 50 | – | Inhibition [9]: 40%
67 | CC(C)c1ccc(C(C)C(=O)O)cc1 (centres undefined) | 15 | – | –
68 | CC(C(=O)O)c1cccc(Oc2ccccc2)c1 (centres undefined) [FENOPROFEN] | -17 | – | –
69 | CC(C(=O)O)c1cccc(S(=O)(=O)c2ccccc2)c1 (centres undefined) | 9 | – | –
70 | CC(C)=Cc1ccc(C(C)C(=O)O)cc1 (centres undefined) | 14 | – | –
71 | C[C@@H](C(=O)Nc1ccccc1)c1ccc(OS(=O)(=O)C(F)(F)F)cc1 | 10 | – | –
72 | CC(Cc1cccc(C(C)C(=O)O)c1)c1ccccc1 (centres undefined) | 0 | – | –
73 | Cc1ccc(S(=O)(=O)Nc2ccc(C(C)C(=O)O)cc2)cc1 (centres undefined) | 69 | 0 | –
74 | CCc1ccccc1S(=O)(=O)Nc1ccc(C(C)C(=O)O)cc1 (centres undefined) | 47 | 80 | –
75 | CC(C(=O)O)c1ccc(CC2CC2)cc1 (centres undefined) | 24 | 30 | –
76 | CC(C(=O)O)c1ccc(CC2CCCC2)cc1 (centres undefined) | 10 | 40 | –
77 | CC(C(=O)O)c1cccc(Cc2ccccc2)c1 (centres undefined) | 10 | – | –
78 | CC(C(=O)O)c1cccc(C(=O)c2nccs2)c1 (centres undefined) | 63 | 48 | –
79 | CC(C(=O)O)c1cccc(C(=O)c2ncco2)c1 (centres undefined) | 26 | – | –
80 | CCC(O)c1cccc(C(C)C(=O)O)c1 (centres undefined) | 57 | 40 | –
